High-throughput results: PubChem, several laboratories
T cruzi inh: blocks replication of Trypanosoma cruzi; T. cruzi beta-gal in NIH3T3, luminescence, 90 h; inhibition, % (no concentration beside the values); 300,000 tested, 1.4% active; AID 1885;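 active means mean inhibition across valid replicates above about 55%, limit read from the data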;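 further: signal also drops with host cell toxicity which is not excluded here; higher percent means less beta-gal luminescence so fewer parasites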
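Material: NIH/3T3 host cells with β-galactosidase reporter T. cruzi; Input: 5,000 host fibroblasts per well; Medium: DMEM, 2% fetal bovine serum; Compound: 50 nL DMSO compound solution per well; Schedule: 3 h host attachment, then at least 90 h co-culture; Detection: luminescent β-galactosidase signal after 60 min lysis.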
CR mimetic SO: lowers age-related superoxide in aged yeast cells | S. cerevisiae aged cells, superoxide DHE fluorescence; hits give low values | superoxide response (% of plate mean), % at 10 µM | 330,000 tested, 0.18% active | AID 2690;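 active means superoxide response under a set limit, about three screen SD below normal, cut at about 65% in these data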;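 further: yeast aged for seven days with compound at 30 °C before DHE staining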
V-ATPase pHluor: yeast V-ATPase proton transport regulation by pHLuorin; S. cerevisiae, pHLuorin cytosolic pH fluorescence; 350,000 tested, 0.37% active; response, % at 10 µM; in the data active means response mostly above about 7.3%, no sharp cut-off; inactive means mostly below about 5.4%; further: actives read high
AI-2 QS modul: modulators of Vibrio harveyi AI-2 quorum sensing system | activity change, % at 7.5 µM | AID 2094 | 300,000 tested, 0.4% active | Vibrio harveyi JMH597 AI-2 luminescence/OD600 ratio, 9 h; hits give low values; strain lacks LuxN and CqsS sensors; 0 = neutral-control median; in the data active means activity change below about -75%, passing the limit was not always enough;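 further: luminescence divided by OD600 gain over 9 h not by final OD600 alone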
CendR NRP1 mod: alters CendR peptide binding to human NRP-1; inhibition, % at 25 µM; AID 602438; FAM-RPARPAR peptide binding to NRP-1, fluorescence polarization; O14786; 360,000 tested, 0.85% active;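 active means inhibition or corrected inhibition above about 18%, plus a signal ratio from 0.5 to 1.5, limit read from the data, passing the limit was not always enough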
Target sequence (O14786 whole entry, looked up): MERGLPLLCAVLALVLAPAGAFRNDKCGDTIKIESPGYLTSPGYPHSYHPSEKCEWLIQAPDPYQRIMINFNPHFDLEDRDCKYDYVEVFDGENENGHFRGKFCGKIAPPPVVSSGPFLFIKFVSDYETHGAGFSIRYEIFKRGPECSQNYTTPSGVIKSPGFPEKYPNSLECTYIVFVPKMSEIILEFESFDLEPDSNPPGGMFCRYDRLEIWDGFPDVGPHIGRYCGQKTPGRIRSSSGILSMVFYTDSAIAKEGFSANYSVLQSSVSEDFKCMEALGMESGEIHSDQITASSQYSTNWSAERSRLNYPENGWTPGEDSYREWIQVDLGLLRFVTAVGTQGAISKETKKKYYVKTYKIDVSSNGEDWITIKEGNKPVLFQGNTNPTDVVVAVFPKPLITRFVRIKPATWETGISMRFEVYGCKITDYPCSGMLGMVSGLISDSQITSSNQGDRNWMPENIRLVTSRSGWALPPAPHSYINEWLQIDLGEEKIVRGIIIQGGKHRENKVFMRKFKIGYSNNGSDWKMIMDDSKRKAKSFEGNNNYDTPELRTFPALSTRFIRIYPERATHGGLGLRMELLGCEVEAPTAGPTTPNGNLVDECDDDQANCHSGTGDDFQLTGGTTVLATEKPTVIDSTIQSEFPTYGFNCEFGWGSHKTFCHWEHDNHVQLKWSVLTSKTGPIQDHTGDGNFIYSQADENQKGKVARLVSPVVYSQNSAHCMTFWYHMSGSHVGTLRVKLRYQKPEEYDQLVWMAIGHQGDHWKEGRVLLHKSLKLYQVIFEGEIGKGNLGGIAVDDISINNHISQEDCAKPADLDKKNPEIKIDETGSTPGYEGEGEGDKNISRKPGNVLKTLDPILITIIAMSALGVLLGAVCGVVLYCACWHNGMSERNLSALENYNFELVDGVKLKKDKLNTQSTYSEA
HIF activator: HIF pathway transcriptional activation. U2OS HRE-luciferase reporter, luminescence; normalized: DMSO 0%, desferrioxamine 100%. activation, % at 7.5 µM (by protocol). 300,000 tested, 0.32% active;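 active means mean activation of at least 10% of the iron chelator positive control signal, with at least half of replicates also reaching 10%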
Numbers stand for hits. An excerpt weighted towards active compounds, which were near 3% of everything screened.

For Cc1ccc2nc(-c3ccncc3)cc(C(=O)NCCc3ccc(F)cc3)c2c1 the results were T cruzi inh 56, CR mimetic SO inactive, V-ATPase pHluor inactive, AI-2 QS modul inactive, CendR NRP1 mod inactive and HIF activator inactive.
`O=C(Cc1ccccc1)NCC1COc2ccccc2O1` (stereo unspecified) gave T cruzi inh inactive, CR mimetic SO inactive, V-ATPase pHluor inactive, AI-2 QS modul inactive and CendR NRP1 mod inactive.
Screening COc1cc(NC(=O)CCN2CCN(Cc3ccccc3)CC2)cc(OC)c1 returned T cruzi inh inactive, CR mimetic SO inactive, V-ATPase pHluor inactive, AI-2 QS modul inactive, CendR NRP1 mod inactive and HIF activator inactive.
Screening Clc1ccc2nc(-c3cccc(Br)c3)c(Cc3ccsc3)n2c1 returned CendR NRP1 mod inactive.
Screening Cc1ccnc(N2C(=O)c3cccc4c([N+](=O)[O-])ccc(c34)C2=O)c1 returned T cruzi inh 64, CR mimetic SO inactive, V-ATPase pHluor inactive, AI-2 QS modul inactive, CendR NRP1 mod 36 and HIF activator inactive.
For O=C(Cn1ccc(NC(=O)OCc2ccccc2)nc1=O)NCCN1CCOCC1 the results were CR mimetic SO inactive, V-ATPase pHluor inactive and CendR NRP1 mod 38.
Screening CN(C)c1ccc(O)c2c1CC1CC3[C@@H](N(C)C)C(=O)C(C(N)=O)=C(O)[C@]3(O)C(=O)C1=C2O (stereo partly specified) returned T cruzi inh inactive, CR mimetic SO inactive, V-ATPase pHluor inactive, AI-2 QS modul -87.1, CendR NRP1 mod inactive and HIF activator inactive.
`CC(=O)c1c(C(C)=O)c(C)n(-c2nc(-c3cccs3)c(C)s2)c1C` gave T cruzi inh inactive, CR mimetic SO inactive, V-ATPase pHluor inactive, CendR NRP1 mod inactive and HIF activator inactive.
For CSc1nc2ncc(C#N)cn2n1 the results were T cruzi inh inactive, CR mimetic SO inactive, V-ATPase pHluor inactive, AI-2 QS modul inactive, CendR NRP1 mod inactive and HIF activator inactive.
O=C(C[n+]1cc(-c2ccc(F)cc2)n2c1CCC2)c1cccs1 was read as T cruzi inh inactive, CR mimetic SO inactive, V-ATPase pHluor inactive, AI-2 QS modul inactive, CendR NRP1 mod inactive and HIF activator inactive.
CC(=O)OCCCNc1cc(Sc2ccc(C)cc2)c2nonc2c1[N+](=O)[O-] was read as T cruzi inh inactive, CR mimetic SO inactive, V-ATPase pHluor inactive, AI-2 QS modul inactive, CendR NRP1 mod inactive and HIF activator 9.9.
`Cc1cc(S(=O)(=O)N2CCCC2)ccc1OCC(=O)Nc1ccccc1` gave T cruzi inh inactive, CR mimetic SO inactive, V-ATPase pHluor inactive, AI-2 QS modul inactive, CendR NRP1 mod inactive and HIF activator inactive.
CCN(CC)S(=O)(=O)c1cccc(-c2nnc(SCCCC(=O)c3ccccc3)o2)c1 was read as T cruzi inh 66, CR mimetic SO inactive, V-ATPase pHluor inactive, AI-2 QS modul inactive, CendR NRP1 mod inactive and HIF activator inactive.
`O=C(Nc1cc(S(=O)(=O)N2CCCC2)ccc1Cl)C1=COCCO1` gave T cruzi inh inactive, CR mimetic SO inactive, V-ATPase pHluor inactive, AI-2 QS modul inactive, CendR NRP1 mod inactive and HIF activator inactive.
For CC1(C(=O)Nc2cnc3ccccc3c2)CCN1C(=O)C/C=C/c1ccccc1 (stereo unspecified) the results were CendR NRP1 mod inactive.
Screening CN(CC(=O)Nc1ccc(S(=O)(=O)N2CCCC2)cc1)Cc1ccc(Cl)cc1 returned T cruzi inh 57, CR mimetic SO inactive, V-ATPase pHluor inactive, AI-2 QS modul inactive, CendR NRP1 mod inactive and HIF activator inactive.
Screening CC1CCCCC1NC(=O)Cn1cccc1C(=O)c1ccccc1 (stereo unspecified) returned T cruzi inh inactive, CR mimetic SO inactive, V-ATPase pHluor inactive, AI-2 QS modul inactive, CendR NRP1 mod inactive and HIF activator inactive.
Screening COc1ccc2[nH]c(C(=O)N3CCCN(Cc4ccc(F)cc4)CC3)cc2c1 returned T cruzi inh 60.4, CR mimetic SO inactive, V-ATPase pHluor inactive, AI-2 QS modul inactive, CendR NRP1 mod inactive and HIF activator inactive.
`CCCCN1CC[C@H]2C=CC[C@@H](C(=O)Nc3ccc(Cl)cc3Cl)[C@H]2C1=O` gave T cruzi inh inactive, CR mimetic SO inactive, V-ATPase pHluor inactive, AI-2 QS modul inactive, CendR NRP1 mod 33.5 and HIF activator inactive.
For C=CCNC(=O)c1onc(CSc2ccc(F)c(F)c2)c1C(=O)NCC=C the results were T cruzi inh inactive, CR mimetic SO inactive, V-ATPase pHluor inactive, AI-2 QS modul inactive, CendR NRP1 mod 25 and HIF activator inactive.
Screening CS(=O)(=O)Nc1ccc2c(c1)nc1n2CCOC1 returned T cruzi inh inactive, CR mimetic SO inactive, V-ATPase pHluor 20, AI-2 QS modul inactive, CendR NRP1 mod inactive and HIF activator inactive.
Cc1cc(NC(=O)CSCCc2ccncc2)no1 was read as T cruzi inh inactive, CR mimetic SO inactive, V-ATPase pHluor inactive, AI-2 QS modul inactive, CendR NRP1 mod inactive and HIF activator inactive.
Screening O=C(CN1CCc2ccccc2C1)Nc1ccccc1Cl returned T cruzi inh inactive, CR mimetic SO inactive, V-ATPase pHluor inactive, AI-2 QS modul inactive, CendR NRP1 mod inactive and HIF activator inactive.
COc1ccccc1NC(=O)CN(C)S(=O)(=O)c1cc(C)ccc1OC was read as T cruzi inh inactive, CR mimetic SO inactive, V-ATPase pHluor inactive, AI-2 QS modul inactive, CendR NRP1 mod inactive and HIF activator inactive.
COc1cccc(CNC(=O)COc2cccc(-n3cnnn3)c2)c1 was read as T cruzi inh inactive, CR mimetic SO inactive, V-ATPase pHluor inactive, AI-2 QS modul inactive, CendR NRP1 mod inactive and HIF activator inactive.
For CCOC(=O)CSc1nc2ccccc2n1C(=O)OCC the results were T cruzi inh inactive, CR mimetic SO inactive, V-ATPase pHluor inactive, AI-2 QS modul inactive, CendR NRP1 mod inactive and HIF activator inactive.
Screening O=C(COc1ccccc1C(=O)NCc1ccncc1)Nc1ccc(Br)cc1 returned T cruzi inh 57, CR mimetic SO inactive, V-ATPase pHluor inactive, AI-2 QS modul inactive, CendR NRP1 mod inactive and HIF activator inactive.
`Cc1ccc(Cn2cccc2/C=C2/C(=N)N3C=CSC3=NC2=O)cc1` gave T cruzi inh inactive, CR mimetic SO inactive, V-ATPase pHluor inactive, AI-2 QS modul inactive, CendR NRP1 mod inactive and HIF activator inactive.
Fc1ccc(N/N=C/c2ccc(N3CCOCC3)cc2)c(F)c1 was read as T cruzi inh 64.6, CR mimetic SO inactive, V-ATPase pHluor inactive, AI-2 QS modul inactive, CendR NRP1 mod inactive and HIF activator inactive.
`COc1cccc(-n2c(SCC(=O)N3CCOCC3)nc3c([nH]c4ccccc43)c2=O)c1` gave T cruzi inh inactive, CR mimetic SO inactive, V-ATPase pHluor inactive, AI-2 QS modul inactive, CendR NRP1 mod inactive and HIF activator 456.9.
